Activity calls are given as the source filed them. The rule behind the calls is not given here. A value given as a limit tells only on which side of the number the result lay.

One data set has as its system HepG2. In words: Cytotoxicity against human HePG2 cells assessed as growth inhibition after 48 hrs by Cell Titer-Glo assay. The data set is classed as cell-based. The following applies: HepG2, 48 h.
In data set [1] the test system is Plasmodium falciparum. In words: Antimalarial activity against Plasmodium falciparum NF54 late stage ([…]) expressing Pfs16-LUC-GFP assessed as growth inhibition at 20 uM by high content imaging assay relative to control. Type of data set: functional. The following applies: read-out: GI.
Data set [2] has as its system Plasmodium falciparum. In words: Antimalarial activity against asexual blood stage of Mefloquine-resistant Plasmodium falciparum W2mef assessed as reduction in cell viability after 72 hrs by EtBr staining based flow cytometric analysis. Type of data set: functional, organism-based.
Data set [3] has as its system Plasmodium falciparum. Nature of the data set: Antimalarial activity against asexual blood stage of Plasmodium falciparum 3D7 assessed as reduction in cell viability after 72 hrs by EtBr staining based flow cytometric analysis. The data set is classed as functional, organism-based. The following applies: 3D7, 72 h.
Data set [4] has as its system Plasmodium falciparum. Nature of the data set: Antimalarial activity against asexual blood stage of artemisinin-resistant Plasmodium falciparum Cam3.12539T cambodian isolate assessed as reduction in cell viability after 72 hrs by EtBr staining based flow cytometric analysis. The following applies: Cam3.12539T cambodian isolat. The data set is classed as functional, organism-based.

Data set [5] has as its system Plasmodium falciparum. In words: Antimalarial activity against Plasmodium falciparum NF54 early stage (1 to 3) expressing Pfs16-LUC-GFP assessed as growth inhibition at 20 uM by high content imaging assay relative to control. Type of data set: functional. The following applies: read-out: GI.
Data set [6] concerns Plasmodium falciparum. In words: Antimalarial activity against schizonts stage of Plasmodium falciparum D10 expressing GFP infected in human RBC assessed as reduction in ring stage formation at 4 times of EC90 concentration after 6 hrs by flow cytometric analysis. The data set is classed as functional, organism-based.
The subject of another data set is Plasmodium knowlesi. Nature of the data set: Antimalarial activity against asexual blood stage of Plasmodium knowlesi YHI assessed as reduction in cell viability after 48 hrs by EtBr staining based flow cytometric analysis. The data set is classed as functional, organism-based.
Data set [7] relates to Plasmodium falciparum. In words: Antimalarial activity against schizonts stage of Plasmodium falciparum D10 expressing GFP infected in human RBC assessed as reduction in merozoites invade to RBC at 4 times of EC90 concentration after 6 hrs by flow cytometric analysis. Type of data set: functional, organism-based.
Data set [8] has as its system Plasmodium falciparum. In words: Antimalarial activity against Plasmodium falciparum 3D7 incubated for 72 hrs by LDH assay. Type of data set: functional, organism-based. The settings on record: 3D7, 72 h. A digest of the protocol:
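Asexual blood-stage P. falciparum 3D7 parasites were cultured with compound for 72 h, and viability was read by lactate dehydrogenase (LDH) activity.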

For data set [9], the system named is Plasmodium falciparum. In words: Antimalarial activity against schizonts stage of Plasmodium falciparum D10 expressing PEXEL-Nluc infected in human RBC assessed as reduction in invasion at 5 times of EC90 concentration preincubated for 30 mins followed by compound wash out and measured after 24 hrs by luminometric method. Type of data set: functional, organism-based.

A short description of data set [10]: Selectivity ratio of IC50 for antimalarial activity against asexual blood stage of chloroquine-resistant Plasmodium falciparum 7G8 to IC50 for antimalarial activity against asexual blood stage of Plasmodium falciparum 3D7. The data set is classed as functional.
Data set [11] relates to Plasmodium falciparum. Nature of the data set: Antimalarial activity against asexual blood stage of chloroquine-resistant Plasmodium falciparum 7G8 assessed as reduction in cell viability after 72 hrs by EtBr staining based flow cytometric analysis. Type of data set: functional, organism-based. The settings on record: 7G8, 72 h.
The test system of data set [12] is Plasmodium falciparum. In words: Antimalarial activity against Plasmodium falciparum NF54 early stage (1 to 3) expressing Pfs16-LUC-GFP assessed as growth inhibition by high content imaging assay. Type of data set: functional, organism-based.
The test system of data set [13] is Plasmodium falciparum. In words: Antimalarial activity against asexual blood stage of chloroquine-resistant Plasmodium falciparum Dd2 assessed as reduction in cell viability after 72 hrs by EtBr staining based flow cytometric analysis. The settings on record: Dd2, 72 h. Type of data set: functional, organism-based.
Data set [14] has as its system Plasmodium falciparum. In words: Antimalarial activity against Plasmodium falciparum NF54 late stage ([…]) expressing Pfs16-LUC-GFP assessed as growth inhibition by high content imaging assay. The data set is classed as functional, organism-based.
Data set [15] concerns Plasmodium falciparum. In words: Antimalarial activity against asexual blood stages of Plasmodium falciparum 3D7 infected in human RBC by Live cell microscopic method. The data set is classed as functional, organism-based. The following applies: 3D7, Erythrocyte.
Data set [16] in a line: Intrinsic clearance in mouse liver microsomes at 1 uM in presence of NADPH measured up to 60 mins by LC-MS analysis. Type of data set: ADME, Microsome. The settings on record: read-out: CLH.

Regarding `C[C@@H](C(=O)N1CCCCC1)N1CCN(S(=O)(=O)c2ccc(C(C)(C)C)cc2)CC1`, the EC50 with HepG2 is greater than 40000 nM; in the data set with Plasmodium falciparum [2], 490 nM; in the data set on Plasmodium falciparum [3] it was 610 nM; in the data set on Plasmodium falciparum [4] it was 1300 nM; in the data set on Plasmodium knowlesi it was 1300 nM; with Plasmodium falciparum [8] it was 200 nM. Moreover, the EC50 with Plasmodium falciparum [11] was 5100 nM; in the data set with Plasmodium falciparum [12], greater than 10000 nM; with Plasmodium falciparum [13], 860 nM; with Plasmodium falciparum [14], greater than 10000 nM. Besides, the inhibition of growth at 20 µM worked out at 41% with Plasmodium falciparum [1] and 49% in the data set on Plasmodium falciparum [5]. Besides, the result with Plasmodium falciparum [6], in the data set with Plasmodium falciparum [7] and in the data set with Plasmodium falciparum [9] was Active. For the same compound, the Ratio IC50 in data set [10] came out at 8.

On to `CC(C(=O)N1CCCC1)N1CCN(S(=O)(=O)c2ccc(C(C)(C)C)cc2)CC1` (stereo not given), for which the results for the EC50 in the data set with HepG2, in the data set on Plasmodium falciparum [15] and in the data set with Plasmodium falciparum [8] were greater than 40000 nM, 900 nM and 690 nM, respectively. In addition, in [16], the CLint scaled at 1 µM was greater than 2100 mL/min/kg.
